Here are results for 1 compound from ChEMBL document CHEMBL5247599, “New β-arylchalcogeno amines with procognitive properties targeting Carbonic Anhydrases and Monoamine Oxidases” (Eur J Med Chem, 2022).

Data set [1] concerns the target Carbonic anhydrase 5B, mitochondrial (Homo sapiens) (UniProt Q9Y2D0). In words: Binding affinity to human CA5b by phenol red dye based stopped flow CO2 hydration assay. As to conditions: filed as activator. The gist of the method: (§1)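 Purified recombinant human CA isoforms. CA-catalysed CO2 hydration was followed by stopped-flow with phenol red at 557 nm, taking initial rates over 10–100 s from at least six traces of the first 5–10% of reaction. Uncatalysed rates were subtracted. Activator stocks were 0.1 mM in deionised water, diluted down to 0.1 nM in assay buffer. K_A came from non-linear least-squares Michaelis–Menten fitting.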

In data set [2] the test system is Mus musculus. In words: Pro-cognitive activity in C57Bl6 mouse assessed as attenuation of long-term memory deficit by measuring increase in exploration time for novel juvenile by measuring discrimination index at 50 nmol/uL, icv measured after 48 hrs by novel object recognition test. Type of data set: functional. The gist of the method: (§2)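 Social recognition in adult male C57Bl6 mice with intracerebroventricular cannulae. Habituation was 10 min with two empty cups. Twenty-four hours later, a novel 3–4-week-old juvenile was placed under one cup for 10 min of exploration, followed immediately by a 5 µL infusion at 1 µL/min. Retention 48 h later offered familiar versus novel juvenile, scoring snout-to-cup contact. DI = (tN−tF)/(tN+tF).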

Data set [3] deals with Carbonic anhydrase 1 (Homo sapiens) (UniProt P00915). In words: Binding affinity to human CA1 by phenol red dye based stopped flow CO2 hydration assay. As to conditions: filed as activator. The gist of the method:
as §1

Data set [4] concerns Mus musculus. In words: Pro-cognitive activity in C57Bl6 mouse assessed as attenuation of long-term memory deficit by measuring increase in exploration time for novel juvenile at 25 nmol/uL, icv measured after 48 hrs by novel object recognition test. Type of data set: functional, organism-based. The method, boiled down: (§3)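 Male adult C57Bl6 mice (8–9 weeks), lateral-ventricle cannula implanted 7 days earlier. Social recognition: 10-min habituation to arena with two empty cups; 24 h later 10-min acquisition with an unfamiliar juvenile (3–4 weeks) under one wire cup. Immediately after, 5 µL i.c.v. infusion at 1 µL/min. Retention at 48 h with familiar and novel juvenile; percentage time exploring each cup (snout-to-cup contact).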

For data set [5], the target named is Carbonic anhydrase 3 (Homo sapiens) (UniProt P07451). In words: Binding affinity to human CA3 by phenol red dye based stopped flow CO2 hydration assay. Conditions: filed as activator. The method, boiled down:
as §1

Data set [6] has as its system Mus musculus. In words: Pro-cognitive activity in C57Bl6 mouse assessed as attenuation of long-term memory deficit by measuring increase in exploration time for novel object by measuring discrimination index at 50 nmol/uL, icv measured after 24 hrs by novel object recognition test. In kind it is functional. The method, boiled down:
(§4)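 Novel object recognition in adult male C57Bl6 mice. Habituation was 10 min in an empty arena. Twenty-four hours later, mice explored two identical objects for 5 min, then received an immediate 5 µL lateral-ventricle infusion at 1 µL/min. A 5-min retention test with one familiar and one novel object followed 24 h later. Scores were % exploration time and DI = (tN−tF)/(tN+tF).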

The nature of data set [7]: Toxicity in C57Bl6 mouse assessed as reduction in distance travel at 50 nmol/uL administered directly into lateral ventricle by open field test. Conditions: in vivo, icv_or_intrathecal. The method, boiled down: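 Cannulated adult male C57Bl6 mice were placed in a 60×70 cm open-field arena 30 min after a 5 µL lateral-ventricle infusion. Total distance travelled over a 5-min session was recorded by overhead video tracking.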

For data set [8], the target named is Carbonic anhydrase 13 (Homo sapiens) (UniProt Q8N1Q1). In words: Binding affinity to human CA13 by phenol red dye based stopped flow CO2 hydration assay. Conditions: filed as activator. The method, boiled down: as §1
In data set [9] the target is Carbonic anhydrase 12 (Homo sapiens) (UniProt O43570). In words: Binding affinity to human CA12 by phenol red dye based stopped flow CO2 hydration assay. Conditions: filed as activator. The gist of the method:
as §1

The target in data set [10] is Carbonic anhydrase 4 (Homo sapiens) (UniProt P22748). In words: Binding affinity to human CA4 by phenol red dye based stopped flow CO2 hydration assay. As to conditions: filed as activator. The gist of the method:
as §1

Data set [11] relates to Mus musculus. In words: Pro-cognitive activity in C57Bl6 mouse assessed as attenuation of long-term memory deficit by measuring increase in exploration time for novel object at 50 nmol/uL, icv measured after 24 hrs by novel object recognition test. Type of data set: functional, organism-based. The gist of the method: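 Male adult C57Bl6 mice (8–9 weeks), lateral-ventricle cannula implanted one week before. 10-min habituation to empty open-field arena; 24 h later, 5-min acquisition with two identical objects, followed immediately by 5 µL i.c.v. infusion at 1 µL/min. 5-min retention test 24 h after acquisition with one familiar and one novel object; percentage exploration time per object, two-way ANOVA with Bonferroni.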

The nature of data set [12]: Toxicity in overnight fasted C57Bl6 mouse assessed as reduction in food intake at 50 nmol/uL administered directly into lateral ventricle measured for 2 hrs. Conditions: in vivo, icv_or_intrathecal. The gist of the method: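 Overnight-fasted male C57Bl6 mice received a lateral-ventricle infusion. Food was presented 30 min later, and intake was recorded at 0.5 h intervals over 2 h as cumulative consumption corrected for body weight; n = 8–9 per group.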

Data set [13] concerns the target Carbonic anhydrase 6 (Homo sapiens) (UniProt P23280). In words: Binding affinity to human CA6 by phenol red dye based stopped flow CO2 hydration assay. Conditions: filed as activator. The gist of the method: as §1
In data set [14] the test system is Mus musculus. In words: Pro-cognitive activity in C57Bl6 mouse assessed as attenuation of long-term memory deficit by measuring increase in exploration time for novel juvenile at 50 nmol/uL, icv measured after 48 hrs by novel object recognition test. Type of data set: functional, organism-based. The gist of the method: as §3
The subject of data set [15] is Mus musculus. In words: Pro-cognitive activity in C57Bl6 mouse assessed as attenuation of long-term memory deficit by measuring increase in exploration time for novel juvenile by measuring discrimination index at 25 nmol/uL, icv measured after 48 hrs by novel object recognition test. Type of data set: functional. The gist of the method: as §2
Data set [16] addresses Carbonic anhydrase 2 (Homo sapiens) (UniProt P00918). In words: Binding affinity to human CA2 by phenol red dye based stopped flow CO2 hydration assay. The method, boiled down:
as §1

Data set [17] concerns Mus musculus. In words: Pro-cognitive activity in C57Bl6 mouse assessed as attenuation of long-term memory deficit by measuring increase in exploration time for novel object at 25 nmol/uL, icv measured after 24 hrs by novel object recognition test. Type of data set: functional, organism-based. The gist of the method: as §4
In data set [18] the target is Carbonic anhydrase 14 (Homo sapiens) (UniProt Q9ULX7). In words: Binding affinity to human CA14 by phenol red dye based stopped flow CO2 hydration assay. Conditions: filed as activator. The method, boiled down:
as §1

Data set [19] concerns the target T1, Amine oxidase [flavin-containing] A (Homo sapiens, UniProt P21397).
T1 sequence (P21397 whole entry): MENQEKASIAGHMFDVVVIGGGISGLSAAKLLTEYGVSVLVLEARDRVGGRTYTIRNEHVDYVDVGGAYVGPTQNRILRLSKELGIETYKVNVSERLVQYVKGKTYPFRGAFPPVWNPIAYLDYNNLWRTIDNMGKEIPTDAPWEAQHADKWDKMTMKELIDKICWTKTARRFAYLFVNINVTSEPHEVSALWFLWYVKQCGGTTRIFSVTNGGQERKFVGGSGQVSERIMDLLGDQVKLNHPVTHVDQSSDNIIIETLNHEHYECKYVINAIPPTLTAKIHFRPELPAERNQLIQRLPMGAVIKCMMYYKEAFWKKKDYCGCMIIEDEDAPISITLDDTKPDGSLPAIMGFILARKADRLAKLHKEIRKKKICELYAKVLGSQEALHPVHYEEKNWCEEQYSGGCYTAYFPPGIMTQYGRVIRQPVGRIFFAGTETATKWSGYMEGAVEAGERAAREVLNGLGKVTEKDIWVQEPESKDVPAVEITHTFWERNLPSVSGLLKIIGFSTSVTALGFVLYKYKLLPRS
In words: Inhibition of human recombinant MAO-A assessed as inhibition of 4-hydroxyquinoline formation using kynuramine as substrate by fluorescence spectrophotometry analysis. The method, boiled down: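 Recombinant human MAO-A with kynuramine as substrate. The 4-hydroxyquinoline product was quantified by fluorescence spectrophotometry, and IC50 values were determined.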

Molecules are shown by their SMILES. pIC50: −log10 of the molar value. Active and inactive are the calls of the source. The calls are words filed in the database; no cut-off is given here.

Carbonic anhydrase 4 (Homo sapiens), sequence (P22748 whole entry): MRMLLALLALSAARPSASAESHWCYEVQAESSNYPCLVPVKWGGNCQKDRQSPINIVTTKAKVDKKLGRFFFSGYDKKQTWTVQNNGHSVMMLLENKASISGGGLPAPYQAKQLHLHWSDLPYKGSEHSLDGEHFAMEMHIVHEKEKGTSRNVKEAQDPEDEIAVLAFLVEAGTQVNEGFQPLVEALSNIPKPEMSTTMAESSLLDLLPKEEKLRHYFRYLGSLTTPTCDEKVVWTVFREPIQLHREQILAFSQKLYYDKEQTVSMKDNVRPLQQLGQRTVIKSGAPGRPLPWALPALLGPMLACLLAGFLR
Carbonic anhydrase 12 (Homo sapiens), sequence (O43570 whole entry): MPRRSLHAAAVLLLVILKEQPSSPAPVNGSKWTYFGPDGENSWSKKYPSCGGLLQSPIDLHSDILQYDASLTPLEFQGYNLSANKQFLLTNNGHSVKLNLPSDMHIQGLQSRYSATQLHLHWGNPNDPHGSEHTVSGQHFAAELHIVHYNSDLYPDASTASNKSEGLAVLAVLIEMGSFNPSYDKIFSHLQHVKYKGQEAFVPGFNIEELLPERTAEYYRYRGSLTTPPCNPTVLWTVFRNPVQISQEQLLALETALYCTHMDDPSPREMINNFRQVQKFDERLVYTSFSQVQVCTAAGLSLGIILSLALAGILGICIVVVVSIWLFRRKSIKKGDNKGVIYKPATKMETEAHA
Carbonic anhydrase 13 (Homo sapiens), sequence (Q8N1Q1 whole entry, looked up): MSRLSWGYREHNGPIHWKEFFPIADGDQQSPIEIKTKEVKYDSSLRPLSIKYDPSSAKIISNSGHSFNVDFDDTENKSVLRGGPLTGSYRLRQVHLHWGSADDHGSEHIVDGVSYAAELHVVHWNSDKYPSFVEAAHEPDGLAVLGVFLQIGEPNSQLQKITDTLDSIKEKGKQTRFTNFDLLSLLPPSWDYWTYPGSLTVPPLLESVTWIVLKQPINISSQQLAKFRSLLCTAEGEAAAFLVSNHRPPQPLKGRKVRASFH
Carbonic anhydrase 6 (Homo sapiens), sequence (P23280 whole entry): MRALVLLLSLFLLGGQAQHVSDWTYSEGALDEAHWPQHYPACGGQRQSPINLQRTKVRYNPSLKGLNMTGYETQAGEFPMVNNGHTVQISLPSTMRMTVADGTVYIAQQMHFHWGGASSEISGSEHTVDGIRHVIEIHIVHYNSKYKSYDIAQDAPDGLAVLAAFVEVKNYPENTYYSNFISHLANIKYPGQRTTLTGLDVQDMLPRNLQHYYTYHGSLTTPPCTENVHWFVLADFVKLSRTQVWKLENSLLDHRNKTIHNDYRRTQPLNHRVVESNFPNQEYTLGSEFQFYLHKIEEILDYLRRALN
Carbonic anhydrase 3 (Homo sapiens), sequence (P07451 whole entry): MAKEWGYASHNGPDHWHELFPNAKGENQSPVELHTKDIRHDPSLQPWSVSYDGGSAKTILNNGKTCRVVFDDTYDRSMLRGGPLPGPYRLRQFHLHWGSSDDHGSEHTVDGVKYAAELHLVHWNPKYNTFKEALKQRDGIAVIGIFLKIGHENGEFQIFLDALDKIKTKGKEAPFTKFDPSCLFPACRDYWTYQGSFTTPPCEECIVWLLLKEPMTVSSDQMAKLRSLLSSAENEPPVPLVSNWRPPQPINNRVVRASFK
Carbonic anhydrase 1 (Homo sapiens), sequence (P00915 2-261 limits assumed): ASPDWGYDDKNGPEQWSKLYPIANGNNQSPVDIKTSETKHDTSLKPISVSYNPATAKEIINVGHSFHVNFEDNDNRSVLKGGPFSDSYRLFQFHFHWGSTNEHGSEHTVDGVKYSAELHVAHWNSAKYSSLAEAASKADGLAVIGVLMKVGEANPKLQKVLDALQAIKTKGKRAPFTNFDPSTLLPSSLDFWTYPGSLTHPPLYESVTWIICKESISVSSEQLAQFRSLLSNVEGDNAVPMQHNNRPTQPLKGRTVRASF
Carbonic anhydrase 14 (Homo sapiens), sequence (Q9ULX7 whole entry): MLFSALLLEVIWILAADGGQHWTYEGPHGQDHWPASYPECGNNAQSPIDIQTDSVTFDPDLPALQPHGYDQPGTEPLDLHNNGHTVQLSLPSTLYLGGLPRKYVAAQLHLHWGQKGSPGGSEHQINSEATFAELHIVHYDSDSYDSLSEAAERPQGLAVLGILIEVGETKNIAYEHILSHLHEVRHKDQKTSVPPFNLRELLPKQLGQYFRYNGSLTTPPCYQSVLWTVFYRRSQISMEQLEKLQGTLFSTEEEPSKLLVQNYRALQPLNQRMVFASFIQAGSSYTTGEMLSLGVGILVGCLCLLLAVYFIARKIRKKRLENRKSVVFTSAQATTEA
Carbonic anhydrase 5B, mitochondrial (Homo sapiens), sequence (Q9Y2D0 whole entry, canonical isoform): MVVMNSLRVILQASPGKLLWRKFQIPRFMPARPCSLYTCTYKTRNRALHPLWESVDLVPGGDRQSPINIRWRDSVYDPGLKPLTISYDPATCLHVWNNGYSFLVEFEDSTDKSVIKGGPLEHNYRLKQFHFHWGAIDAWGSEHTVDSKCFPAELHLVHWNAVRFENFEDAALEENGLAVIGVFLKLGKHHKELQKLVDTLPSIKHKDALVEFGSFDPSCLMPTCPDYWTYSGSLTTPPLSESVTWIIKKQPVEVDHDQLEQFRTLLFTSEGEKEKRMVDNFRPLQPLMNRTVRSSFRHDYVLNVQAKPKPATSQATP

With `CC(N)CSc1ccccc1` (centres undefined), the Ka worked out at 18.7 µM in data set [1]; 11.8 µM in data set [3]; 26.8 µM in data set [5]; 82.4 µM in [8]; 43.3 µM in data set [9]; 7.1 µM in [10]. Also, the results for the Ka in [13], in [16] and in [18] were 70.9 µM, > 100 µM and 9.8 µM, respectively. Moreover, the Activity_index is 0.138 in data set [2], 0.185 in data set [6] and 0.038 in data set [15]. In addition, the outcome in [4] and in data set [17] was inactive. In addition, the Activity result in [7] and in [12] was “Non-Toxic” throughout. Also, the outcome in data set [11] and in [14] was Active. In addition, in data set [19], the pIC50 is 5.33.

The pIC50 is −log10 of the IC50, conventionally taken in molar units.
